Several values for one entry are separate records, joined by “and”; a condition that tells them apart may be missing. Equal values may be shown once.
Assays:
Mus musculus [1] = test: Long-term survivors when compound was tested for in vivo antileukemic activity towards P388 Murine Leukemia at dose of 10.0 mg/kg tested in 12 animals; assay type: functional
HT-29 [2] = test: Effect of compound as percent survival at dose of 100n g/mL on HT-29/Mx cell line after 72 hours; assay type: functional, Homo sapiens
Method in brief: (§1)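 HT29 or mitoxantrone-resistant HT29/Mx monolayers grown in McCoy's 5A with 10% FBS and 1% 1 M Hepes at 37 °C, 5% CO2. Cells exposed to drug for 72 h. Survival measured by cell counting and given as percent of untreated control.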

HT-29 [3] = test: Percent inhibition at S phase of cell cycle at a dose of 100n g/mL after 72 hours of induction in HT-29 cell line; assay type: functional, Homo sapiens
Method in brief: (§2)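 HT29 and mitoxantrone-resistant HT29/Mx colon adenocarcinoma monolayers in McCoy's 5A with 10% FBS and 1% 1 M Hepes, 37 °C, 5% CO2. Drug exposure 72 h. Cells then fixed in 70% ice-cold ethanol, washed twice and resuspended in PBS with 30 μg/mL propidium iodide and 66 units/mL RNase A. At least 10^4 cells per sample read for DNA content by flow cytometry. G1/S/G2M fractions reported as percentages.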

Mus musculus [4] = test: Long-term survivors when compound was tested for in vivo antileukemic activity towards P388 Murine Leukemia at dose of 20.0 mg/kg tested in 6 animals; assay type: functional
Mus musculus [5] = test: Long-term survivors when compound was tested for in vivo antileukemic activity towards P388 Murine Leukemia at dose of 30.0 mg/kg tested in 6 animals; assay type: functional
Mus musculus [6] = test: Toxic deaths at dose of 20 mg/kg (i.v.) to nude mice bearing sc Human colon carcinoma Xenografts tested in 4 animals; assay type: functional; details: route intravenous
Method in brief: (§3)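 Tumor fragments of A2780, A2780/Dx or HT29/Mx grafted sc in both flanks of Swiss athymic nude mice, 4–5 mice per group. Drug given iv once weekly on 3 days: days 4, 11, 18 (A2780, HT29/Mx) or days 7, 14, 21 (A2780/Dx). Dosing started at mean tumor volume 80–100 mm3. Toxic deaths recorded as deaths/total mice.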

Mus musculus [7] = test: In vivo antileukemic activity towards P388 Murine Leukemia at a dose of 1.0 mg/kg; assay type: functional
Mus musculus [8] = test: Toxic deaths at dose of 14 mg/kg (i.v.) to nude mice bearing sc Human HT-29/Mx tumor Xenografts tested in 4 animals; assay type: functional; details: route intravenous; method in brief: as §3
HT-29 [9] = test: Percent inhibition at S phase of cell cycle at a dose of 25 ng/mL after 72 hours of induction in HT-29 cell line; assay type: functional; details: Homo sapiens, HT-29, 72 h; method in brief: as §2
Mus musculus [10] = test: In vivo antileukemic activity towards P388 Murine Leukemia at a dose of 35.0 mg/kg; assay type: functional
Mus musculus [11] = test: Toxic deaths at dose of 6.7 mg/kg (i.v.) to nude mice bearing sc Human A2780 tumor Xenografts tested in 4 animals; assay type: functional; details: route intravenous; method in brief: as §3
K562 = test: Compound was tested in vitro for cytotoxicity against MDR cell line K562R (RI) (72 hr exposure to compound); assay type: functional, cell-based; details: Homo sapiens, K562, 72 h
Method in brief: (§4)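 HL60 or K562R cells were grown in RPMI 1640 with 10% FBS and exposed to drug for 72 h. Growth was measured by Coulter cell counting, and IC50 is the concentration giving 50% growth inhibition (mean of ≥3 experiments ± SEM). Resistance index = IC50 in K562R / IC50 in sensitive K562S.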

Mus musculus [12] = test: In vivo antileukemic activity towards P388 Murine Leukemia at a dose of 5.0 mg/kg; assay type: functional
Mus musculus [13] = test: In vivo antileukemic activity towards P388 Murine Leukemia at a dose of 20.0 mg/kg, expressed as body weight change; assay type: functional
A2780 = test: In vitro Cytotoxic activity of compound in comparison with reference compounds in human cell line A2780; assay type: functional, cell-based
Method in brief: (§5)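 Monolayer lines were used: A2780, A2780/Dx, DU145 and PC3 in RPMI 1640, LoVo and LoVo/Dx in Ham's F-12, and HT29 and HT29/Mx in McCoy's 5A, each with 10% FBS. Drug exposure was 72 h. […] Resistance index = IC50 in resistant / IC50 in sensitive line.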

Mus musculus [14] = test: In vivo antileukemic activity towards P388 Murine Leukemia at a dose of 2.5 mg/kg, expressed as body weight change; assay type: functional
HT-29 [15] = test: Percent inhibition at G1 phase of cell cycle at a dose of 25 ng/mL after 72 hours of induction in HT-29 cell line; assay type: functional; details: Homo sapiens, HT-29, 72 h
Method in brief: (§6)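 HT29 or HT29/Mx cells were treated for 72 h, then fixed in 70% ice-cold ethanol. Cells were stained with PBS containing 30 μg/mL propidium iodide and 66 units/mL RNase A, and DNA content was measured by flow cytometry on at least 10^4 cells to give G1, S and G2/M fractions.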

Mus musculus [16] = test: In vivo antileukemic activity towards P388 Murine Leukemia at a dose of 10 mg/kg, expressed as body weight change; assay type: functional
HT-29 [17] = test: Percent inhibition at G2/M phase of cell cycle at a dose of 10 ng/mL after 72 hours of induction in HT-29/Mx cell line; assay type: functional; details: Homo sapiens, HT-29, 72 h; method in brief: as §6
HL-60 = test: Compound was tested in vitro for cytotoxicity against HL60 human leukemia cell line (72 hr exposure to compound); assay type: functional, cell-based; details: HL-60, 72 h; method in brief: as §4
Mus musculus [18] = test: Long-term survivors when compound was tested for in vivo antileukemic activity towards P388 Murine Leukemia at dose of 35.0 mg/kg tested in 6 animals; assay type: functional
Mus musculus [19] = test: In vivo antileukemic activity towards P388 Murine Leukemia at a dose of 35.0 mg/kg, expressed as body weight change; assay type: functional
Mus musculus [20] = test: In vivo antileukemic activity towards P388 Murine Leukemia at a dose of 10.0 mg/kg; assay type: functional
HT-29 [21] = test: Percent inhibition at G1 phase of cell cycle at a dose of 100n g/mL after 72 hours of induction in HT-29/Mx cell line; assay type: functional, Homo sapiens; method in brief: as §6
HT-29 [22] = test: Percent inhibition at G1 phase of cell cycle at a dose of 100n g/mL after 72 hours of induction in HT-29 cell line; assay type: functional, Homo sapiens; method in brief: as §6
Mus musculus [23] = test: Tumor volume inhibition administered iv at a dose of 14 mg/kg to nude mice bearing sc Human HT-29/Mx Xenografts; assay type: functional
Method in brief: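 Swiss nude athymic mice carrying tumor fragments grafted sc in both flanks, 4–5 mice (8–10 tumors) per group. Tumor lines kept by sc passage. Dosing iv once weekly for 3 doses, starting at mean tumor volume ca. 80–100 mm3 (A2780, HT29/Mx: days 4, 11, 18; A2780/Dx: days 7, 14, 21). Diameters measured twice weekly; TV = d²×D/2. %TVI treated vs control assessed 3–10 days after last dose.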

HT-29 [24] = test: Effect of compound as percent survival at dose of 10 ng/mL on HT-29/Mx cell line after 72 hours; assay type: functional; details: Homo sapiens, HT-29, 72 h; read-out: Survival; method in brief: as §1
PC-3 = test: In vitro Cytotoxic activity of compound in comparison with reference compounds in human cell line PC3; assay type: functional, cell-based; method in brief: as §5
Mus musculus [25] = test: Long-term survivors when compound was tested for in vivo antileukemic activity towards P388 Murine Leukemia at dose of 22.5 mg/kg tested in 6 animals; assay type: functional
HT-29 [26] = test: Percent inhibition at G1 phase of cell cycle at a dose of 20 ng/mL after 72 hours of induction in HT-29/Mx cell line; assay type: functional; details: Homo sapiens, HT-29, 72 h; method in brief: as §6

CN(C)CCNc1ccc2ncnc3c2c1C(=O)c1c(O)ccc(O)c1-3 gave an LTS (Mus musculus [1]) of 0, a Survival (HT-29 [2]) of 12% and an Inhibition (HT-29 [3]) of 21%. The LTS (Mus musculus [4]) was 0, the LTS (Mus musculus [5]) was 0 and the Toxic deaths (Mus musculus [6]) was 0. The “T/C (ratio of treated to control)” value (Mus musculus [7]) was 118%, the Toxic deaths (Mus musculus [8]) was 0 and the inhibition at 0.025 µg/mL (HT-29 [9]) was 19%. The “T/C (ratio of treated to control)” value (Mus musculus [10]) was -110%, the Toxic deaths (Mus musculus [11]) was 0 and the IC50 (K562) was 10.4 nM. The “T/C (ratio of treated to control)” value (Mus musculus [12]) was 147% and 167%, the Body weight change (Mus musculus [13]) was 0.9 BWC and 0.94 BWC and the IC50 (A2780) was 8.3 nM. It also gave a Body weight change (Mus musculus [14]) of 0.98 BWC, an inhibition at 0.025 µg/mL (HT-29 [15]) of 48% and a Body weight change (Mus musculus [16]) of 0.98 BWC. For the same molecule, the inhibition at 0.01 µg/mL (HT-29 [17]) was 30%, the IC50 (HL-60) was 1.67 nM and the LTS (Mus musculus [18]) was 0. The Body weight change (Mus musculus [19]) was 0.73 BWC, the “T/C (ratio of treated to control)” value (Mus musculus [20]) was 172% and 196% and the Inhibition (HT-29 [21]) was 25%. It also gave an Inhibition (HT-29 [22]) of 23%, a TVI (Mus musculus [23]) of 7% and a viability at 0.01 µg/mL (HT-29 [24]) of 100%. The IC50 (PC-3) was 11.6 nM, the LTS (Mus musculus [25]) was 0 and the inhibition at 0.02 µg/mL (HT-29 [26]) was 58%.

Reference: ChEMBL document CHEMBL1132370, “8,11-dihydroxy-6-[(aminoalkyl)amino]-7H-benzo[e]perimidin-7-ones with activity in multidrug-resistant cell lines: synthesis and antitumor evaluation” (J Med Chem, 1999)
